The text below walks through data of article PMC12409571 (ACS Omega, 2025).

The structures appear in SMILES notation.

The term EC50 denotes the concentration at which the effect is half-maximal.

Assay [1] addresses human TRPV1 (Homo sapiens, UniProt Q8NER1). In words: Compound selectivity fluorescence-based Ca2+ assay, capsaicin-stimulated TRPV1. Conditions: 10 μM capsaicin; PHL-B 0.1-10 μM; capsazepine 1 μM. The format is cell-based.
Assay [2] deals with rat TRPM8 (Rattus norvegicus, UniProt Q8R455). In words: Compound selectivity fluorescence-based Ca2+ assay, menthol-stimulated TRPM8. The format is cell-based. The following applies: 30 μM menthol; PHL-B different concentrations; sesamin 20 μM. The essentials: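 HEK293T cells were cotransfected with rat TRPM8 and GCaMP6s and assayed after 48 h with GCaMP6s fluorescence. Channels were activated with 30 μM menthol; 20 μM sesamin served as the reference inhibitor. Read-out F/F0; N = 3–5 independent experiments.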

The target of assay [3] is T1, human TRPA1 (Homo sapiens, UniProt O75762). In words: Cell-attached single-channel recordings of TRPA1 in HEK293T cells. The format is cell-based. Conditions: −60 mV; 100 μM AITC alone, or with 5 μM PHL-B.
Assay [4] concerns the target T1, human TRPA1. In words: Whole-cell patch clamp of TRPA1 currents in HEK293T cells. Type of assay: cell-based. In general terms: In patch-clamp work, channel activity is measured electrically.
For assay [5], the system named is TRPA1 channels. Conditions: read-out: EC50 (activation of TRPA1 channels); cited from earlier work.
Where [6] appears, read: 100 μM AITC alone, or 100 μM AITC + 5 μM PHL-B, voltage ramp.

T1 sequence (O75762 whole entry): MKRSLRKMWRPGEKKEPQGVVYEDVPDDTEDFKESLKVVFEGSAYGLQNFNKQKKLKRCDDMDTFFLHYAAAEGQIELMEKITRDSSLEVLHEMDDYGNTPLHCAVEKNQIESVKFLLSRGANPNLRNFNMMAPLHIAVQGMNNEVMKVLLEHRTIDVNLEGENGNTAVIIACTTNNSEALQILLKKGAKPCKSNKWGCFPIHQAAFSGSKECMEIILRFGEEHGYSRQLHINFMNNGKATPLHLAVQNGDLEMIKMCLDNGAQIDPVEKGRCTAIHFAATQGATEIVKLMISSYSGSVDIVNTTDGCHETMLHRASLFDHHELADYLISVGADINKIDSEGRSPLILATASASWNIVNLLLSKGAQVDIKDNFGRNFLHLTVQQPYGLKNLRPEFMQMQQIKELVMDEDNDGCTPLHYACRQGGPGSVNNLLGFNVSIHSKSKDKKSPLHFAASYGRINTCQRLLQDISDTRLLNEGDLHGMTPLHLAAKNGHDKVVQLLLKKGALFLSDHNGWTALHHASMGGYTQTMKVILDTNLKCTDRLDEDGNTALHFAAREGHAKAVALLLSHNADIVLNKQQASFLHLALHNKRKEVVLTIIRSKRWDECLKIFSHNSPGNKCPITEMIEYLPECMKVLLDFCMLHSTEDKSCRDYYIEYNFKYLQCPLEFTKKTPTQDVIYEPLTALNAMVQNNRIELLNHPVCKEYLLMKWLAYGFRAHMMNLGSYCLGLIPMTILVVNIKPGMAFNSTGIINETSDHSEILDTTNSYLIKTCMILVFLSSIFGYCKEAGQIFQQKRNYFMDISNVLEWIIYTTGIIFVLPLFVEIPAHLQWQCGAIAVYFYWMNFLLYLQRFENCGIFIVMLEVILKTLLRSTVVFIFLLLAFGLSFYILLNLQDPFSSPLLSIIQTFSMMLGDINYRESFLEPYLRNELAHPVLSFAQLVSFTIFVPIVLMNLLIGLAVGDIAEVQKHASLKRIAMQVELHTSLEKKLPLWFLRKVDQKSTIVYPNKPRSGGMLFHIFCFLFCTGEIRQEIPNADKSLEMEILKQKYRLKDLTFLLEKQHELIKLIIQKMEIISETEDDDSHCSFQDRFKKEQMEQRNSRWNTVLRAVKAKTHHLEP
Sequence of rat TRPM8 (Q8R455 whole entry): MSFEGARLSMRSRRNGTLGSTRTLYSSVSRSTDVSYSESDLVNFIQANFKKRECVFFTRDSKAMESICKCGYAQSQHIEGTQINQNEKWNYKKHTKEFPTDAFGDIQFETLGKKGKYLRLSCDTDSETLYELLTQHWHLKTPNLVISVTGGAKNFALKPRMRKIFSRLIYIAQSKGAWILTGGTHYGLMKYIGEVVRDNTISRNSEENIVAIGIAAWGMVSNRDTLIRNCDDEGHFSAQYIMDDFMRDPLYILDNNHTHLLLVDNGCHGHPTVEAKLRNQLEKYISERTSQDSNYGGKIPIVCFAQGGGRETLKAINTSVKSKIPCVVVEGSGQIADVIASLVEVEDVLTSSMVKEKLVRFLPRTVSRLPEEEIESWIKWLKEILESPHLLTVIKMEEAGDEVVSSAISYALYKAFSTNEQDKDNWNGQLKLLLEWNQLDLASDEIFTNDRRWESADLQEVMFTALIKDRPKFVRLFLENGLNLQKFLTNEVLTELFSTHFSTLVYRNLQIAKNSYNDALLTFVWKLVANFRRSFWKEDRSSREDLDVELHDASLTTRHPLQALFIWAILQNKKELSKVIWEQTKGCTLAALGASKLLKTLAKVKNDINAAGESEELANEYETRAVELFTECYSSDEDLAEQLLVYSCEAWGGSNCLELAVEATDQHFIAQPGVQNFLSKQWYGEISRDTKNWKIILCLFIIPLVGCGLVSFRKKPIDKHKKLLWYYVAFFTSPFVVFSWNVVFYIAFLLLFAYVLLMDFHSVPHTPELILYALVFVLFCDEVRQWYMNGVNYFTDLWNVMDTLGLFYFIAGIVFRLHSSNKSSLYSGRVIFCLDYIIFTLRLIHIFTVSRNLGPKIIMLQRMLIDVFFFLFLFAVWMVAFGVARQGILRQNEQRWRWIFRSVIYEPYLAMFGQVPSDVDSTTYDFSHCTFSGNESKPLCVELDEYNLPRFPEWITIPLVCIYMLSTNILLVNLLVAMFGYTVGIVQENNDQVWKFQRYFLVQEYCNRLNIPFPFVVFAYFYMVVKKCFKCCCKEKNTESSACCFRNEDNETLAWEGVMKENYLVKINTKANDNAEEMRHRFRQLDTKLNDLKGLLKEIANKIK
Sequence of human TRPV1 (Q8NER1 whole entry): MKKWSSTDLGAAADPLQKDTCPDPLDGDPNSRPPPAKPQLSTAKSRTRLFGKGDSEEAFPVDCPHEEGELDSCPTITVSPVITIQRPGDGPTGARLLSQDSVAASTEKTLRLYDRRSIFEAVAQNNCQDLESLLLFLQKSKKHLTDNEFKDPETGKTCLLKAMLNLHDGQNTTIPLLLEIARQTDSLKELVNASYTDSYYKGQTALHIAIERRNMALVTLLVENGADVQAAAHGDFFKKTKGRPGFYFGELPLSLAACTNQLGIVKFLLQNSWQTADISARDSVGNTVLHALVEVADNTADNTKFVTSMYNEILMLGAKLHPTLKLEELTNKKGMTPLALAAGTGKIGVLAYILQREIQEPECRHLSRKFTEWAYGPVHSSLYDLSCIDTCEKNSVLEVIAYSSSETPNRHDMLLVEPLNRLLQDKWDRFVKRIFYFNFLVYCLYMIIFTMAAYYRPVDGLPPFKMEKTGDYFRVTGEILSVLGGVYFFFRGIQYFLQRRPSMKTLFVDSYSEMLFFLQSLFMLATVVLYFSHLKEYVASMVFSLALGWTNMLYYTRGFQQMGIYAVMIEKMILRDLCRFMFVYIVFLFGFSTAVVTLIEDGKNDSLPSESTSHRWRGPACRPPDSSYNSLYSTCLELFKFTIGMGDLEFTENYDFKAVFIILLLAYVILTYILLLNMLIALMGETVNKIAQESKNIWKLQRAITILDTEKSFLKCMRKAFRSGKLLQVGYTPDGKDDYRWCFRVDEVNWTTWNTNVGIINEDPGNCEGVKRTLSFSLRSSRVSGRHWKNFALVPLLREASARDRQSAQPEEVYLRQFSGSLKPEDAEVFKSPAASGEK

Regarding `Oc1cc2c(cc1O)CN(C(=S)NCCc1ccc(Cl)cc1)CCC2` [Capsazepine, capsazepine], the “effect on capsaicin-induced normalized fluorescence (TRPV1)” value in assay [1] was “fully abolished”.
Regarding `c1cc2c(cc1[C@H]1OC[C@H]3[C@@H]1CO[C@@H]3c1ccc3c(c1)OCO3)OCO2` [sesamin], the “effect on menthol-induced Ca2+ influx (TRPM8)” value in assay [2] is “practically inhibited all”.
For the molecule `C=CCN=C=S` [AITC, allyl isothiocyanate], the “fold increase of channel open probability (PO) over basal” value in assay [3] is “approximately 150 fold”. In assay [4] (setting [6]), the “current density at +50 mV” value came to 30.5 ± 2.9 pA/pF and the “current density at −100 mV” value is reported as −91.73 ± 11.47 pA/pF. The “τoff (time course of recovery)” value in assay [4] (−60 mV, 100 μM AITC, or 100 μM AITC + 5 μM PHL-B) came out at 28.6 ± 3.4 ms.
As for `CC(C)c1cc2c(c(O)c1O)[C@@]13CCCC(C)(C)[C@@H]1C[C@@H]2OC3=O` [carnosol], the half-maximal effective concentration (EC50) in assay [5] was roughly 12 µM.
